From ChEMBL document CHEMBL4004835, “Discovery of Novel Disruptor of Silencing Telomeric 1-Like (DOT1L) Inhibitors using a Target-Specific Scoring Function for the (S)-Adenosyl-l-methionine (SAM)-Dependent Methyltransferase Family” (J Med Chem, 2017)
The source made the active and inactive calls. No cut-off for these calls is given here.

How the values were obtained:
[1] = biological target: T1, Histone-lysine N-methyltransferase, H3 lysine-79 specific (Homo sapiens, UniProt Q8TEK3); assay: Inhibition of N-terminal 6His-tagged human DOT1L (1 to 416 residues) expressed in Escherichia coli BL21(DE3) at 50 uM preincubated for 15 mins followed by [3H]-SAM addition measured after 120 mins by radioactive methylation assay
Method in brief: (§1)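 DOT1L and compound preincubated 15 min at room temperature; oligonucleosome and 3H-SAM added; reaction 120 min at room temperature, stopped with cold SAM; transferred to 0.5% PEI-pretreated filter plate, washed 3× with water, read by liquid scintillation counting.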
Target sequence in this assay (Q8TEK3 whole entry, looked up, the tested form may be a part): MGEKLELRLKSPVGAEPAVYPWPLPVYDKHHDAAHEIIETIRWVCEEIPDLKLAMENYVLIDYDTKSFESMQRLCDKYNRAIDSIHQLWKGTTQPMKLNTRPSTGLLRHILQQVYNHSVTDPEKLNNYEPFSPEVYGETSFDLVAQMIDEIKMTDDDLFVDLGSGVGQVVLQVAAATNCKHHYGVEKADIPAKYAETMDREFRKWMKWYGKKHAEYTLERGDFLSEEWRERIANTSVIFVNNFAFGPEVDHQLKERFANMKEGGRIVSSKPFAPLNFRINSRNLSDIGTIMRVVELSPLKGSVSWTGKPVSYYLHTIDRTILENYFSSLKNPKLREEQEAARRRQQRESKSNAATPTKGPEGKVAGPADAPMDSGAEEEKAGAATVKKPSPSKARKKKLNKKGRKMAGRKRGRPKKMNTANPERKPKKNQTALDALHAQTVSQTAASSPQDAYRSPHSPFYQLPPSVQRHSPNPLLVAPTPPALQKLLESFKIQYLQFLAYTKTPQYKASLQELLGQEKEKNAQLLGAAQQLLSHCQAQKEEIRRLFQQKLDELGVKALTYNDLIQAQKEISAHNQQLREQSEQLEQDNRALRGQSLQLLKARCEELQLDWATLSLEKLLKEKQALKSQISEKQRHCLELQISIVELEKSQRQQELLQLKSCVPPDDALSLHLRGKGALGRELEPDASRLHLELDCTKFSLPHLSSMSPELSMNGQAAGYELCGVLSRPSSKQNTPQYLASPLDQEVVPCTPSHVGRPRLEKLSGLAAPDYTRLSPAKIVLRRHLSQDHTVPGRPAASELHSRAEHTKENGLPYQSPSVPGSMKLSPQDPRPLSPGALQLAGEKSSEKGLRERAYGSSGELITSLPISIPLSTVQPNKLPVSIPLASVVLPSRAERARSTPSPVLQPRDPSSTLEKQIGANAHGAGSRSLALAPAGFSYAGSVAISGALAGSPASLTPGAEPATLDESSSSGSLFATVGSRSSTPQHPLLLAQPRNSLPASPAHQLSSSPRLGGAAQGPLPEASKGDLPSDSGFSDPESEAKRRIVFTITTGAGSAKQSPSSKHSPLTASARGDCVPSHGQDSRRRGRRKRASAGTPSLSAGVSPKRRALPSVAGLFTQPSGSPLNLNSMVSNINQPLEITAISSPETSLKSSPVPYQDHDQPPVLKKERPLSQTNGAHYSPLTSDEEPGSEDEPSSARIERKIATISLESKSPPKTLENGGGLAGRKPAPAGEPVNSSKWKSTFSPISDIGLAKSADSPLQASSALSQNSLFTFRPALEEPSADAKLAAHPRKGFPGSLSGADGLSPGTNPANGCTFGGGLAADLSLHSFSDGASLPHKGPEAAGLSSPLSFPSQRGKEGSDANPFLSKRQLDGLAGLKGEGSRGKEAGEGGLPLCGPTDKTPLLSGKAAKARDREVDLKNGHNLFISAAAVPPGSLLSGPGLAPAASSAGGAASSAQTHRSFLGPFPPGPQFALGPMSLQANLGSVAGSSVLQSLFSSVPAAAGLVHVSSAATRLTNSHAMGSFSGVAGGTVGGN

[2] = biological target: T1, Histone-lysine N-methyltransferase, H3 lysine-79 specific; assay: Inhibition of N-terminal 6His-tagged human DOT1L (1 to 416 residues) expressed in Escherichia coli BL21(DE3) at preincubated for 15 mins followed by [3H]-SAM addition measured after 120 mins by radioactive methylation assay; method in brief: as §1
Target sequence in this assay (Q8TEK3 whole entry, the tested form may be a part): as the sequence (Q8TEK3 whole entry, looked up, the tested form may be a part) above

[3] = biological target: T1, Histone-lysine N-methyltransferase, H3 lysine-79 specific; assay: Inhibition of N-terminal 6His-tagged human DOT1L (1 to 416 residues) expressed in Escherichia coli BL21(DE3) at 50 uM using histone H3 as substrate preincubated for 15 mins followed by SAM addition measured after 60 mins by AlphaLISA assay
Method in brief: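 DOT1L (80 nM final) preincubated with compound 15 min at 25 °C; SAM 1 mM and oligonucleosomes 0.25 ng/μL added in 50 mM Tris-HCl pH 8.0, 150 mM NaCl, 3 mM MgCl2, 0.1% BSA, 60 min at 25 °C; stopped with high-salt buffer; H3K79me2 detected with anti-H3 acceptor beads, biotinylated antibody, then streptavidin donor beads.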
Target sequence in this assay (Q8TEK3 whole entry, looked up, the tested form may be a part): as above

[4] = biological target: T1, Histone-lysine N-methyltransferase, H3 lysine-79 specific; assay: Inhibition of N-terminal 6His-tagged human DOT1L (1 to 416 residues) expressed in Escherichia coli BL21(DE3) at 50 and 100 uM preincubated for 15 mins followed by [3H]-SAM addition measured after 120 mins by radioactive methylation assay; method in brief: as §1
Target sequence in this assay (Q8TEK3 whole entry, looked up, the tested form may be a part): as above

Compound | inhibition [1] | also measured
CCc1nnc2sc(-c3cccc(F)c3)nn12 | 13% | 
Fc1cccc(-c2nn3c(-c4cccc(F)c4)nnc3s2)c1 | 11% | 
Fc1cccc(-c2nn3c(CSc4ccccc4)nnc3s2)c1 | 21% | 
Fc1cccc(-c2nn3c(-c4ccccc4)nnc3s2)c1 | 15% | 
CCOc1cc(CNCc2ccc(C(=O)O)cc2)ccc1OCc1cccs1 |  | inhibition [3]: > 40%; inhibition [4]: Active
c1ccc2c(c1)nnn2Cc1nnc2sc(C34CC5CC(CC(C5)C3)C4)nn12 | 38% | 
CCCc1nnc2sc(-c3cccc(F)c3)nn12 | 35% | 
c1ccc(-c2nn3c(Cn4cnc5ccccc54)nnc3s2)cc1 | 55% | 
Fc1cccc(-c2nn3c(CCc4ccccc4)nnc3s2)c1 | 18% | 
Fc1cccc(-c2nn3c(Cc4ccccc4F)nnc3s2)c1 | 25% | 
Fc1cccc(-c2nn3c(CN4CCCCC4)nnc3s2)c1 | 6% | 
CC(C)N(CCCNC(=O)Nc1ccc(C(C)(C)C)cc1)C[C@H]1O[C@@H](n2ccc3c(N)ncnc32)[C@H](O)[C@@H]1O |  | inhibition [3]: > 40%
c1ccc(Cc2nn3c(Cn4nnc5ccccc54)nnc3s2)cc1 | 63% | IC50 [2]: 19.4 µM
Cc1ccccc1Cc1nnc2sc(-c3cccc(F)c3)nn12 | 27% | 
Cc1ccc(-c2nn3c(Cn4cnc5ccccc54)nnc3s2)cc1C | 72% | IC50 [2]: 17.4 µM
Cc1nc2ccccc2n1Cc1nnc2sc(-c3ccc(F)c(Br)c3)nn12 | 49% | 
O=C1C/C(=N\Nc2nc(-c3cccc(O)c3)cs2)c2ccccc21 |  | inhibition [3]: > 40%; inhibition [4]: Active
Fc1cccc(-c2nn3c(Cc4ccccc4)nnc3s2)c1 | 33% | 
Cc1ccc(Cn2c(SCC(=O)N/N=C/c3ccc(O)cc3)nc3ccccc32)cc1 |  | inhibition [3]: > 40%; inhibition [4]: Active

Continued, in another order:

inhibition [1] | Compound | also measured
43% | c1ccc(OCc2nn3c(Cn4nnc5ccccc54)nnc3s2)cc1 | 
66% | c1ccc2c(c1)nnn2Cc1nnc2sc(-c3ccc4c(c3)OCCO4)nn12 | IC50 [2]: 8.4 µM
62% | Brc1cccc(-c2nn3c(Cn4cnc5ccccc54)nnc3s2)c1 | IC50 [2]: 4.09 µM
48% | c1coc(-c2nn3c(Cn4nnc5ccccc54)nnc3s2)c1 | 
50% | CCOc1ccc(-c2nn3c(Cn4nnc5ccccc54)nnc3s2)cc1 | 
50% | Cc1cccc(OCc2nn3c(Cn4nnc5ccccc54)nnc3s2)c1 | 
69% | Fc1ccc(-c2nn3c(Cn4nnc5ccccc54)nnc3s2)cc1 | IC50 [2]: 4.64 µM
55% | Cc1ccccc1-c1nn2c(Cn3nnc4ccccc43)nnc2s1 | 
67% | CC(C)(C)c1ccc(-c2nn3c(Cn4nnc5ccccc54)nnc3s2)cc1 | IC50 [2]: 4.48 µM
70% | COc1cccc(-c2nn3c(Cn4nnc5ccccc54)nnc3s2)c1 | IC50 [2]: 6.47 µM
54% | COc1ccc(-c2nn3c(Cn4nnc5ccccc54)nnc3s2)cc1 | 
65% | c1ccc2c(c1)nnn2Cc1nnc2sc(-c3ccc4c(c3)OCO4)nn12 | IC50 [2]: 3.96 µM
56% | COc1ccc(-c2nn3c(Cn4nnc5ccccc54)nnc3s2)cc1OC | 
50% | Brc1ccc(-c2nn3c(Cn4nnc5ccccc54)nnc3s2)cc1 | 
52% | Cc1ccc(OCc2nn3c(Cn4nnc5ccccc54)nnc3s2)cc1 | 
57% | Fc1cccc(-c2nn3c(Cn4cnc5ccccc54)nnc3s2)c1 | 
53% | c1ccc(-c2nn3c(Cn4nnc5ccccc54)nnc3s2)nc1 | 
55% | COc1ccccc1-c1nn2c(Cn3nnc4ccccc43)nnc2s1 | 
